{"source": "ChEMBL document CHEMBL4813972", "about": "“A grafted peptidomimetic for EGFR heterodimerization inhibition: Implications in NSCLC models” (Eur J Med Chem, 2021)", "key": {"[1]": {"assay": "Toxicity in BALB/c mouse assessed as increase in Ki-67 expression at 5 ug/ml, iv administered on day 0 and 10 and spleenocytes collected on day 13 and incubated for 48 hrs by flow cytometry analysis", "assay_type": "organism-based", "conditions": "in vivo, 360 h, dose 5 µg/ml, time 15 day", "how_it_was_run": "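Splenocytes from PBS- or peptide-primed BALB/c mice (6 mg/kg i.v. days 0 and 10; harvested day 13) cultured 48 h with concanavalin A 5 μg/mL. Ki67 in CD3+ cells measured by flow cytometry after viability, surface and intracellular staining.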"}, "Calu-3 [2]": {"tested_on": "Calu-3", "assay": "Antiproliferative activity against human Calu-3 cells overexpressing HER2 assessed as cell growth inhibition incubated for 72 hrs by cell titer glo assay", "assay_type": "functional, cell-based", "conditions": "Calu-3, 72 h"}, "A549": {"tested_on": "A549", "assay": "Antiproliferative activity against human A549 cells overexpressing HER2 assessed as cell growth inhibition incubated for 72 hrs by cell titer glo assay", "assay_type": "functional, cell-based", "conditions": "A549, 72 h", "how_it_was_run": "(§1)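 Cells seeded at 1×10^4 per well, left overnight at 37 °C/5% CO2, then exposed to a concentration series of peptide (up to 200, down to 0.01 μM) for 72 h. 1% SDS and 1% DMSO served as controls. Cells were PBS-washed, CellTiter-Glo added and luminescence read. IC50 taken from three independent experiments per cell line.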"}, "MCF7": {"tested_on": "MCF7", "assay": "Antiproliferative activity against human MCF7 cells with silenced HER2 assessed as cell growth inhibition incubated for 72 hrs by cell titer glo assay", "assay_type": "functional, cell-based", "conditions": "MCF7, 72 h", "how_it_was_run": "as §1"}, "MCF-10A": {"tested_on": "MCF-10A", "assay": "Cytotoxicity against human MCF-10A cells assessed as cell growth inhibition incubated for 72 hrs by cell titer glo assay", "assay_type": "cell-based", "how_it_was_run": "as §1"}, "BT-474": {"tested_on": "BT-474", "assay": "Antiproliferative activity against human BT-474 cells overexpressing HER2 assessed as cell growth inhibition incubated for 72 hrs by cell titer glo assay", "assay_type": "functional, cell-based", "conditions": "BT-474, 72 h"}, "Calu-3 [3]": {"tested_on": "Calu-3", "assay": "Antitumor activity in human Calu-3 cells xenografted in Foxn1nu/Foxn1+ mouse assessed as reduction in tumor growth at 6 mg/kg, IT(Intratumoral) administered thrice a week for 21 days in presence of trastu-zumab and measured on day 21 relative to control", "assay_type": "functional, organism-based", "conditions": "time 21.0 day"}, "Calu-3 [4]": {"tested_on": "Calu-3", "assay": "Antitumor activity in human Calu-3 cells xenografted in Foxn1nu/Foxn1+ mouse assessed as reduction in tumor growth at 8 mg/kg, IT(Intratumoral) administered thrice a week for 21 days and measured on day 21 relative to control", "conditions": "time 21.0 day"}}, "note": "Activity calls are given as the source filed them. The rule behind the calls is not given here. Starred links: 1 amine or outer side, 2 acyl side, 3 side chain; linkers in the order of their positions; H or OH if unused. Positions of bridges follow the written chain, without caps; N, C: chain ends. Non-standard residues stand in square brackets, D forms with d. Residues, ends and D or L forms follow the SMILES beside them. X1 = N=C(N)NCCC[C@H](N[*:2])C(=O)NC(=O)[C@H](CC(=O)O)NC(=O)[*:1]; βAla(3R-(1-naphthyl)) = O=C(C[C@@H](N[*:1])c1cccc2ccccc12)[*:2]; βAla(3S-(1-naphthyl)) = O=C(C[C@H](N[*:1])c1cccc2ccccc12)[*:2]"}
{"smiles": "Cc1cn(C2C[C@H](N=[N+]=[N-])[C@@H](CO)O2)c(=O)[nH]c1=O", "note": "(stereo partly specified)", "values": [{"measurement": "Activity", "setting": "[1]", "result": "Toxic"}]}
{"smiles": "CC[C@H](C)[C@@H]1NC(=O)[C@@H]2CSSC[C@H](NC(=O)[C@H](CCCNC(=N)N)NC(=O)CNC(=O)[C@H](CC(=O)O)NC(=O)[C@@H]3CCCN3C(=O)N[C@@H](Cc3ccccc3)C(=O)N2)C(=O)N[C@@H]([C@H](C)O)C(=O)N[C@@H](CCCCN)C(=O)N([C@@H](CO)C(=O)O)C(=O)[C@H]([C@@H](C)CC)NC(=O)[C@@H]2CCCN2C(=O)[C@@H]2CCCN2C1=O", "values": [{"measurement": "IC50", "setting": "Calu-3 [2]", "result": "> 100", "unit": "µM"}, {"measurement": "IC50", "setting": "A549", "result": "> 100", "unit": "µM"}]}
{"smiles": "N=C(N)NCCC[C@@H]1NC(=O)[C@H]2CCCN2C(=O)[C@@H]2CCCN2C(=O)[C@H](CCCNC(=N)N)NC(=O)C[C@H](c2cccc3ccccc23)NC(=O)[C@H](Cc2ccccc2)NC(=O)[C@H](CC(=O)O)NC(=O)[C@H](CC(=O)O)NC(=O)[C@H](Cc2ccccc2)NC(=O)C[C@H](c2cccc3ccccc23)NC1=O", "note": "(cyclo(DDF[βAla(3R-(1-naphthyl))]RP[dP]R[βAla(3R-(1-naphthyl))]F))", "values": [{"measurement": "IC50", "setting": "MCF7", "result": "> 50", "unit": "µM"}, {"measurement": "IC50", "setting": "MCF-10A", "result": 40, "unit": "µM"}]}
{"smiles": "CC[C@H](C)[C@@H]1NC(=O)[C@H](CO)NC(=O)[C@H](CC(=O)O)NC(=O)[C@H](Cc2ccccc2)NC(=O)[C@@H]2CSSC[C@H](NC(=O)[C@H](Cc3ccccc3)NC(=O)[C@H](CC(=O)O)NC1=O)C(=O)N[C@H](c1cccc3ccccc13)CC(=O)N[C@@H](CCCNC(=N)N)C(=O)NC(=O)[C@H](CC(=O)O)NC(=O)N[C@@H](CCCNC(=N)N)C(=O)N[C@H](c1cccc3ccccc13)CC(=O)N2", "note": "(R[βAla(3S-(1-naphthyl))]CFDSIDFC[βAla(3S-(1-naphthyl))]; disulfide 3-10; linker N-C via X1)", "values": [{"measurement": "IC50", "setting": "BT-474", "result": 4.16, "unit": "µM"}, {"measurement": "IC50", "setting": "MCF7", "result": "> 50", "unit": "µM"}]}
{"smiles": "NCCCC[C@H](N)C(=O)N[C@@H](CC(=O)N[C@@H](Cc1ccccc1)C(=O)O)c1ccc(-c2ccccc2)cc1", "values": [{"measurement": "IC50", "setting": "BT-474", "result": "> 100", "unit": "µM"}, {"measurement": "IC50", "setting": "MCF7", "result": "> 100", "unit": "µM"}, {"measurement": "IC50", "setting": "Calu-3 [2]", "result": "> 100", "unit": "µM"}, {"measurement": "IC50", "setting": "A549", "result": "> 100", "unit": "µM"}]}
{"smiles": "N=C(N)NCCC[C@@H]1NC(=O)[C@H]2CCCN2C(=O)[C@@H]2CCCN2C(=O)[C@H](CCCNC(=N)N)NC(=O)C[C@H](c2cccc3ccccc23)NC(=O)N[C@H]2CSSC[C@H](NC(=O)C[C@H](c3cccc4ccccc34)NC1=O)C(=O)N[C@@H](Cc1ccccc1)C(=O)NC(=O)[C@H](Cc1ccccc1)NC2=O", "values": [{"measurement": "IC50", "setting": "BT-474", "result": 5.23, "unit": "µM"}, {"measurement": "IC50", "setting": "MCF7", "result": "> 50", "unit": "µM"}]}
{"smiles": "CC[C@H](C)[C@@H]1NC(=O)[C@@H]2CCCN2C(=O)[C@@H]2CCCN2C(=O)NC(=O)[C@H](CC(=O)O)NC(=O)[C@H](Cc2ccccc2)NC(=O)[C@@H]2CSSC[C@H](NC(=O)N[C@H](c3cccc4ccccc34)CC(=O)N[C@@H](CCCNC(=N)N)C(=O)N3CCC[C@H]3C(=O)NCC(=O)N[C@@H](CCCNC(=N)N)C(=O)N[C@H](c3cccc4ccccc34)CC(=O)N2)C(=O)N[C@@H](Cc2ccccc2)C(=O)NC(=O)[C@H](CC(=O)O)NC(=O)[C@H](CO)NC1=O", "values": [{"measurement": "IC50", "setting": "BT-474", "result": 7.22, "unit": "µM"}, {"measurement": "IC50", "setting": "MCF7", "result": "> 30", "unit": "µM"}]}
{"smiles": "Cc1ccc(OCC(O)C(C)NC(C)C)c2c1CCC2", "note": "(stereo unspecified)", "values": [{"measurement": "Activity", "setting": "Calu-3 [3]", "result": "Active"}, {"measurement": "Activity", "setting": "Calu-3 [4]", "result": "Active"}]}
{"smiles": "CC[C@H](C)[C@H]1C(=O)NC(=O)[C@H](CCCNC(=N)N)NC(=O)C[C@H](c2cccc3ccccc23)NC(=O)N[C@H]2CSSC[C@H](NC(=O)C[C@H](c3cccc4ccccc34)NC(=O)[C@H](CCCNC(=N)N)NC(=O)[C@@H]3CCCN3C(=O)[C@@H]3CCCN13)C(=O)N[C@@H](Cc1ccccc1)C(=O)N1CCC[C@H]1C(=O)N[C@@H](CC(=O)O)C(=O)NC(=O)[C@H](CC(=O)O)NC(=O)[C@H](Cc1ccccc1)NC2=O", "values": [{"measurement": "IC50", "setting": "BT-474", "result": 2.94, "unit": "µM"}, {"measurement": "IC50", "setting": "MCF7", "result": "> 50", "unit": "µM"}]}
{"smiles": "N=C(N)NCCC[C@@H]1NC(=O)[C@H]2CCCN2C(=O)[C@@H]2CCCN2C(=O)[C@H](CCCNC(=N)N)NC(=O)C[C@H](c2cccc3ccccc23)NC(=O)N[C@H]2CSSC[C@H](NC(=O)C[C@H](c3cccc4ccccc34)NC1=O)C(=O)N[C@@H](Cc1ccccc1)C(=O)N[C@@H](CC(=O)O)C(=O)NC(=O)[C@H](CC(=O)O)NC(=O)[C@H](Cc1ccccc1)NC2=O", "values": [{"measurement": "IC50", "setting": "BT-474", "result": 3.65, "unit": "µM"}, {"measurement": "IC50", "setting": "MCF7", "result": "> 50", "unit": "µM"}]}
